Measured values reported in ChEMBL document CHEMBL4610030, “Identification of human lactate dehydrogenase A inhibitors with anti-osteosarcoma activity through cell-based phenotypic screening” (Bioorg Med Chem Lett, 2020).
One block for each compound: values may come before it. Active and inactive are the calls of the source. No cut-off for these calls is given here.

What was measured:
[1] = biological target: T1, L-lactate dehydrogenase A chain (Homo sapiens, UniProt P00338); assay: Inhibition of human LDHA at 5 uM using NADH and pyruvate by microplate reader based assay relative to control
In short: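 Recombinant-free description: hLDHA was incubated with pyruvate and NADH plus compound at 5 µM. NADH consumption was followed as the decrease in absorbance at 340 nm on a microplate reader and expressed as inhibitory rate.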

[2] = biological target: T1, L-lactate dehydrogenase A chain; assay: Inhibition of human LDHA using NADH and pyruvate by microplate reader based assay
In short: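 hLDHA activity was measured with pyruvate and NADH across full dose-response to give EC50. The read-out was the decline in absorbance at 340 nm on a microplate reader.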

[3] = biological target: T1, L-lactate dehydrogenase A chain; assay: Binding affinity at human LDHA assessed as dissociation constant by isothermal titration calorimetry
In short: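 Compounds were titrated into hLDHA by isothermal titration calorimetry to obtain Kd.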

MG-63 [4] = assay: Antiproliferative activity against human MG63 cells assessed as reduction in cell viability at 5 uM incubated by IncuCyte zoom live cell analysis; type: functional, cell-based; conditions: TDE = time-dependent effect
In short: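 MG-63 cells were exposed to 5 µM and imaged over time by IncuCyte Zoom live-cell analysis to follow growth.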

MG-63 [5] = assay: Antiproliferative activity against human MG63 cells assessed as reduction in cell viability incubated for 24 to 72 hrs by IncuCyte zoom live cell analysis; type: functional, cell-based
HOS = assay: Antiproliferative activity against human HOS cells assessed as reduction in cell viability incubated for 24 to 72 hrs by IncuCyte zoom live cell analysis; type: functional, cell-based
SAOS-2 = assay: Antiproliferative activity against human Saos2 cells assessed as reduction in cell viability incubated for 24 to 72 hrs by IncuCyte zoom live cell analysis; type: functional, cell-based
U2OS = assay: Antiproliferative activity against human U2OS cells assessed as reduction in cell viability incubated for 24 to 72 hrs by IncuCyte zoom live cell analysis; type: functional, cell-based
MG-63 [6] = assay: Induction of apoptosis in human MG63 cells assessed as viable cells at 5 uM measured after 12 hrs by annexin V-propidium iodide staining-based flow cytometry (reference value: 98.11 %); type: functional; conditions: MG-63, 12 h, read-out: Activity
In short: (§1)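 MG-63 cells were treated at 5 µM for 12, 18 or 24 h, or at 2, 5 or 10 µM for 24 h. Cells were then stained with annexin V-FITC/PI and analysed by flow cytometry for apoptotic populations.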

MG-63 [7] = assay: Induction of apoptosis in human MG63 cells assessed as early apoptotic cells at 5 uM measured after 12 hrs by annexin V-propidium iodide staining-based flow cytometry (reference value: 0.14 %); type: functional; in short: as §1
MG-63 [8] = assay: Induction of apoptosis in human MG63 cells assessed as late apoptotic cells at 5 uM measured after 12 hrs by annexin V-propidium iodide staining-based flow cytometry (reference value: 0.91 %); type: functional; in short: as §1
MG-63 [9] = assay: Induction of apoptosis in human MG63 cells assessed as necrotic cells at 5 uM measured after 12 hrs by annexin V-propidium iodide staining-based flow cytometry (reference value: 0.84 %); type: functional; in short: as §1
MG-63 [10] = assay: Induction of apoptosis in human MG63 cells assessed as viable cells at 5 uM measured after 18 hrs by annexin V-propidium iodide staining-based flow cytometry (reference value: 98.11 %); type: functional; conditions: MG-63, 18 h, read-out: Activity; in short: as §1
MG-63 [11] = assay: Induction of apoptosis in human MG63 cells assessed as early apoptotic cells at 5 uM measured after 18 hrs by annexin V-propidium iodide staining-based flow cytometry (reference value: 0.14 %); type: functional; in short: as §1
MG-63 [12] = assay: Induction of apoptosis in human MG63 cells assessed as late apoptotic cells at 5 uM measured after 18 hrs by annexin V-propidium iodide staining-based flow cytometry (reference value: 0.91 %); type: functional; in short: as §1
MG-63 [13] = assay: Induction of apoptosis in human MG63 cells assessed as necrotic cells at 5 uM measured after 18 hrs by annexin V-propidium iodide staining-based flow cytometry (reference value: 0.84 %); type: functional; in short: as §1
MG-63 [14] = assay: Induction of apoptosis in human MG63 cells assessed as viable cells at 5 uM measured after 24 hrs by annexin V-propidium iodide staining-based flow cytometry (reference value: 96.30 to 98.11 %); type: functional; conditions: MG-63, 24 h, read-out: Activity; in short: as §1
MG-63 [15] = assay: Induction of apoptosis in human MG63 cells assessed as early apoptotic cells at 5 uM measured after 24 hrs by annexin V-propidium iodide staining-based flow cytometry (reference value: 0.14 to 0.16 %); type: functional; in short: as §1
MG-63 [16] = assay: Induction of apoptosis in human MG63 cells assessed as late apoptotic cells at 5 uM measured after 24 hrs by annexin V-propidium iodide staining-based flow cytometry (reference value: 0.91 to 1.44 %); type: functional; in short: as §1
MG-63 [17] = assay: Induction of apoptosis in human MG63 cells assessed as necrotic cells at 5 uM measured after 24 hrs by annexin V-propidium iodide staining-based flow cytometry (reference value: 0.84 to 2.10 %); type: functional; in short: as §1
MG-63 [18] = assay: Induction of apoptosis in human MG63 cells assessed as viable cells at 2 uM measured after 24 hrs by annexin V-propidium iodide staining-based flow cytometry (reference value: 96.30 %); type: functional; conditions: MG-63, 24 h, read-out: Activity; in short: as §1
MG-63 [19] = assay: Induction of apoptosis in human MG63 cells assessed as early apoptotic cells at 2 uM measured after 24 hrs by annexin V-propidium iodide staining-based flow cytometry (reference value: 0.16 %); type: functional; in short: as §1
MG-63 [20] = assay: Induction of apoptosis in human MG63 cells assessed as late apoptotic cells at 2 uM measured after 24 hrs by annexin V-propidium iodide staining-based flow cytometry (reference value: 1.44 %); type: functional; in short: as §1
MG-63 [21] = assay: Induction of apoptosis in human MG63 cells assessed as necrotic cells at 2 uM measured after 24 hrs by annexin V-propidium iodide staining-based flow cytometry (reference value: 2.10 %); type: functional; in short: as §1
MG-63 [22] = assay: Induction of apoptosis in human MG63 cells assessed as viable cells at 10 uM measured after 24 hrs by annexin V-propidium iodide staining-based flow cytometry (reference value: 96.30 %); type: functional; conditions: MG-63, 24 h, read-out: Activity; in short: as §1
MG-63 [23] = assay: Induction of apoptosis in human MG63 cells assessed as early apoptotic cells at 10 uM measured after 24 hrs by annexin V-propidium iodide staining-based flow cytometry (reference value: 0.16 %); type: functional; in short: as §1
MG-63 [24] = assay: Induction of apoptosis in human MG63 cells assessed as late apoptotic cells at 10 uM measured after 24 hrs by annexin V-propidium iodide staining-based flow cytometry (reference value: 1.44 %); type: functional; in short: as §1
MG-63 [25] = assay: Induction of apoptosis in human MG63 cells assessed as necrotic cells at 10 uM measured after 24 hrs by annexin V-propidium iodide staining-based flow cytometry (reference value: 2.10 %); type: functional; in short: as §1
MG-63 [26] = assay: Induction of apoptosis in human MG63 cells measured after 24 hrs by annexin V-propidium iodide staining-based flow cytometry; type: functional, cell-based; in short: as §1
[27] = biological target: T1, L-lactate dehydrogenase A chain; assay: Inhibition of LDHA in human MG63 cells assessed as reduction in lactate formation at 2 to 10 uM incubated for 4 hrs; type: cell-based; conditions: MG-63
In short: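 MG-63 cells were treated at 2, 5 and 10 µM for 4 h. Lactate was then measured in the culture medium and compared with untreated control, with P < 0.05.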

[28] = biological target: T1, L-lactate dehydrogenase A chain; assay: Inhibition of LDHA in human MG63 cells assessed as reduction in extracellular acidification rate at 2 to 10 uM incubated for 4 hrs by seahorse XFe96 analyser based assay; type: cell-based; conditions: MG-63
[29] = biological target: T1, L-lactate dehydrogenase A chain; assay: Inhibition of LDHA in human MG63 cells assessed as reduction in proton production rate at 2 to 10 uM incubated for 4 hrs by seahorse XFe96 analyser based assay; type: cell-based; conditions: MG-63
[30] = biological target: T1, L-lactate dehydrogenase A chain; assay: Inhibition of LDHA in human MG63 cells assessed as increase in oxygen consumption rate incubated for 4 hrs by seahorse XFe96 analyser based assay; type: cell-based; conditions: MG-63

inhibition [1]: 91.2%
EC50 [2]: 0.67 µM
Kd [3]: 2.41 µM
IC50 (U2OS): 3.7 µM
inhibition [27]: Active
inhibition [28]: Active
inhibition [29]: Active
inhibition [30]: Dose-dependent effect
Compound: Cc1c(C(=O)Nc2ccccc2)[n+]([O-])cn1-c1ccc2[nH]c(CC(C)C)nc2c1
Activity (MG-63 [4]): Tde
IC50 (MG-63 [5]): 2.93 µM
IC50 (HOS): 4.6 µM
IC50 (SAOS-2): 5.1 µM
viability at 5 µM (MG-63 [6]): 92.3%
Activity (MG-63 [7]): 0.34%
Activity (MG-63 [8]): 5.08%
Activity (MG-63 [9]): 2.3%
viability at 5 µM (MG-63 [10]): 83.8%
Activity (MG-63 [11]): 1.32%
Activity (MG-63 [12]): 10.37%
Activity (MG-63 [13]): 4.56%
viability at 5 µM (MG-63 [14]): 66.6 to 78.3%
Activity (MG-63 [15]): 1.1 - 3.47%
Activity (MG-63 [16]): 12.28 - 19.86%
Activity (MG-63 [17]): 8.3 - 10.1%
viability at 2 µM (MG-63 [18]): 94.8%
Activity (MG-63 [19]): 0.4%
Activity (MG-63 [20]): 3.21%
Activity (MG-63 [21]): 1.54%
viability at 10 µM (MG-63 [22]): 66.2%
Activity (MG-63 [23]): 3.55%
Activity (MG-63 [24]): 20.03%
Activity (MG-63 [25]): 10.19%
Activity (MG-63 [26]): Dose-dependent effect

inhibition [1]: > 50%
EC50 [2]: 3.26 µM
Kd [3]: 9.85 µM
IC50 (U2OS): 9.5 µM
Compound: Cc1c(C(=O)Nc2ccccc2)[n+]([O-])cn1-c1ccc2occc(=O)c2c1
IC50 (MG-63 [5]): 6.1 µM
IC50 (HOS): 12.5 µM
IC50 (SAOS-2): 13.6 µM

inhibition [1]: > 50%
EC50 [2]: 3.03 µM
Kd [3]: 6.41 µM
IC50 (U2OS): 14.9 µM
Compound: COc1ccc(-n2c[n+]([O-])c(C(=O)Nc3ccccc3)c2C)cc1N1CCCCS1(=O)=O
IC50 (MG-63 [5]): 6.47 µM
IC50 (HOS): 10.2 µM
IC50 (SAOS-2): 7.5 µM
